pIC50: −log10 of the molar value. Activity calls are given as the source filed them. The calls are words filed in the database; no cut-off is given here.
Columns and labels:
HepG2 [1] = assay: Cytotoxicity against human HepG2 cells assessed as reduction in cell density at 0.5 to 100 uM after 48 hrs by SRB assay; assay type: cell-based; conditions: hepg2, 48 h
Liver [2] = assay: Increase in oligomycin-inhibited respiration in rat liver mitochondria after 5 mins in presence of glutamate/malate; assay type: functional
Method in brief: (§1)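 Glutamate/malate (10/5 mM) or succinate (5 mM) was the substrate, with compound 2.5–10 μM for 5 min (state 2). ADP was added (125 nmol glutamate/malate; 75 nmol succinate), then oligomycin 2 μg/mL, then FCCP 1 μM. RCR and ADP/O were calculated. Seven experiments.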

HepG2 [3] = assay: Cytotoxicity against human HepG2 cells assessed as chromatin condensation at 100 uM after 48 hrs Hoechst 33342-staining based epifluorescence microscopic analysis; assay type: cell-based; conditions: hepg2, 48 h
Method in brief: (§2)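 HepG2 cells on coverslips (8 × 10^4 cells/2 mL) were treated 48 h. In the last 30 min, cells were stained with TMRM (100 nM) and Hoechst 33342 (1 μg/mL) in HBSS pH 7.4 at 37 °C in the dark. Live cells were imaged by fluorescence microscopy, four random fields per well, three experiments.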

[4] = Antioxidant activity assessed as GO radical scavenging activity measured for 30 mins in absence of light; assay type: functional
Method in brief: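 Ethanolic GO• (5 mM stock) diluted to absorbance 1.00 ± 0.02 at 428 nm. Test solutions (5–75 μM in ethanol) were added in triplicate and read at 428 nm at room temperature. Inhibition was taken against an ethanol blank (100% radical).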

Liver [5] = assay: Induction of basal respiration in rat liver mitochondria measured 5 mins after ADP phosphorylation in presence of glutamate/malate; assay type: functional; method in brief: as §1
HepG2 [6] = assay: Cytotoxicity against human HepG2 cells assessed as depletion of intracellular GSH content at 100 uM after 48 hrs by HPLC analysis; assay type: cell-based; conditions: hepg2, 48 h
Method in brief: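 HepG2 cells (4 × 10^5 per 100 mm dish) were incubated 48 h, collected and stored at −80 °C in PBS. Reduced GSH was measured by reverse-phase HPLC with detection at 515 nm and expressed as nmol GSH/μg protein. Four experiments.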

[7] = Redox potential of compound in Ag/AgCl-NaCl containing phosphate buffer at 0.1 mM at pH 7.4 by cyclic voltammetric analysis
Method in brief: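 Voltammetry used a glassy carbon working electrode, Pt counter and Ag/AgCl reference. Compound was at 0.1 mM final (10 mM ethanolic stock) in pH 7.4 potassium phosphate electrolyte.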

[8] = Iron chelating activity in ammonium acetate buffer assessed as inhibition of [Fe(ferrozine)3]2+ formation at 100 uM at pH 6.7 measured after 10 mins by spectrophotometric analysis
Method in brief: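 Ferrozine assay in ammonium acetate buffer pH 6.7. Compound (100 μM) plus ammonium iron(II) sulfate (20 μM) for 10 min, read at 562 nm. Ferrozine was added, incubated 10 min at 37 °C, and re-read at 562 nm. The first reading was subtracted, with a DMSO blank and EDTA = 100%. Three experiments.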

[9] = Antioxidant activity assessed as DPPH radical scavenging activity measured every minute for 45 mins; assay type: functional
Method in brief: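 DPPH• ethanolic solution diluted to absorbance 0.72 ± 0.02 at 515 nm. Ethanolic test solutions (50–500 μM) were added in triplicate and read at 515 nm. Inhibition was taken against an ethanol blank (100% radical), and IC50 was read from dose–response curves.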

Liver [10] = assay: Increase in oligomycin-inhibited respiration in rat liver mitochondria after 5 mins in presence of succinate; assay type: functional; method in brief: as §1
Liver [11] = assay: Decrease in oxidative phosphorylation efficiency in rat liver mitochondria assessed as reduction in coupling between ATP systhesis and oxygen consumption after 5 mins in presence of glutamate/malate; assay type: functional; method in brief: as §1
Liver [12] = assay: Induction of basal oxygen consumption under nonphosphorylative conditions in rat liver mitochondria after 5 mins in presence of glutamate/malate; assay type: functional; method in brief: as §1
[13] = Antioxidant activity assessed as ABTS radical scavenging activity measured each minute for 15 mins by spectrophotometric analysis; assay type: functional
Method in brief: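 ABTS•+ generated from 7 mM ABTS plus potassium persulfate, held 16 h dark at room temperature, then diluted in ethanol to absorbance 0.72 ± 0.02. Ethanolic test solutions (10–500 μM) were added to radical solution in triplicate. Inhibition was taken against an ethanol blank (100% radical), and IC50 was read from dose–response curves.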

HepG2 [14] = assay: Antioxidant activity in human HepG2 cells assessed as reduction in H2O2-induced cell toxicity at 100 uM preincubated for 1 hr followed by H2O2 addition for 48 hrs by SRB assay; assay type: functional, cell-based
Method in brief: (§3)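 HepG2 cells, grown in high-glucose DMEM with 10% FBS at 37 °C and 5% CO2, seeded at 2 × 10^4 cells/500 μL. Cells were preincubated with compound, then given 250 μM FeSO4 or 250 μM H2O2. Cell mass was read by SRB (fixed, stained, OD 540 nm) as % of untreated control. Four independent experiments.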

HepG2 [15] = assay: Antioxidant activity in human HepG2 cells assessed as reduction in FeSO4-induced cell toxicity at 100 uM preincubated for 1 hr followed by FeSO4 addition for 48 hrs by SRB assay; assay type: functional, cell-based; method in brief: as §3
[16] = Lipophilicity of compound in Ag/AgCl-NaCl containing PET membrane assessed as tranfer potential at pH 7; assay type: physicochemical
Method in brief: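 Transfer across a liquid–liquid interface on a microporous PET membrane, with 1,6-dichlorohexane organic phase containing BTPPATPBCl. A gelled 2 mM BTPPACl + 2 mM NaCl reference was used, with 10 mM Tris-HCl pH 7.0 aqueous electrolyte.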

Liver [17] = assay: Drug uptake in rat liver extra-mitochondria at 1 uM in presence of succinate/valinomycin by TPP+-based electrode assay; assay type: ADME, tissue-based
Method in brief: (§4)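 TPP+-selective electrode with rat liver mitochondria (0.5 mg/mL) in 120 mM KCl, 10 mM HEPES pH 7.2, 1 mM EGTA at 37 °C with rotenone 1.5 μM. Five 1 μM additions calibrated the electrode, then succinate 10 mM was added, then valinomycin 0.2 μg/mL. The accumulation ratio assumed a matrix volume of ~0.5 μL/mg with a binding correction.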

Liver [18] = assay: Induction of ADP-stimulated respiration in rat liver mitochondria after 5 mins in presence of glutamate/malate; assay type: functional; method in brief: as §1
Liver [19] = assay: Drug uptake in rat liver intra-mitochondria at 1 uM in presence of succinate/valinomycin by TPP+-based electrode assay; assay type: ADME, tissue-based; method in brief: as §4
Liver [20] = assay: Decrease in oxidative phosphorylation efficiency in rat liver mitochondria assessed as reduction in coupling between ATP systhesis and oxygen consumption after 5 mins in presence of succinate; assay type: functional; method in brief: as §1
HepG2 [21] = assay: Antioxidant activity in human HepG2 cells assessed as intracellular GSH content per ug of protein at 100 uM after 48 hrs by HPLC analysis (reference value: 17.81 nmol); assay type: functional
HepG2 [22] = assay: Cytotoxicity against human HepG2 cells assessed as mitochondrial depolarization at 100 uM after 48 hrs TMRM-staining based epifluorescence microscopic analysis; assay type: cell-based; conditions: hepg2, 48 h; method in brief: as §2
Liver [23] = assay: Induction of basal oxygen consumption under nonphosphorylative conditions in rat liver mitochondria after 5 mins in presence of succinate; assay type: functional; method in brief: as §1
Liver [24] = assay: Antioxidant activity in rat liver mitochondria assessed as inhibition of ADP/FeSO4-induced lipid peroxidation at 5 uM preincubated for 5 mins followed by ADP/FeSO4 addition; assay type: functional
Method in brief: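 Rat liver mitochondria (2 mg) in 100 mM KCl, 10 mM Tris-HCl pH 7.6, with glutamate/malate (5/2.5 mM) at 37 °C. After 5 min with compound (5 μM), peroxidation was started with ADP/0.1 mM FeSO4. The lag phase of O2 consumption was measured by Clark electrode and expressed as % of control. Six experiments.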

Liver [25] = assay: Induction of ADP-stimulated respiration in rat liver mitochondria after 5 mins in presence of succinate; assay type: functional; method in brief: as §1
Liver [26] = assay: Ratio of drug level in rat liver intra-mitochondria to extra-mitochondria at 1 uM in presence of succinate/valinomycin by TPP+-based electrode assay; assay type: ADME, tissue-based; method in brief: as §4
Liver [27] = assay: Decrease in oxidative phosphorylation efficiency in rat liver mitochondria assessed as reduction in respiratory control ratio after 5 mins in presence of glutamate/malate; assay type: functional; method in brief: as §1
Liver [28] = assay: Induction of basal respiration in rat liver mitochondria measured 5 mins after ADP phosphorylation in presence of succinate; assay type: functional; method in brief: as §1

Q: What does the source list for `CS(=O)(=O)[O-].O=C(/C=C/c1cc(O)c(O)c(O)c1)NCCCCCC[P+](c1ccccc1)(c1ccccc1)c1ccccc1`?
A: Activity (HepG2 [1]): Non-Toxic; Activity (Liver [2]): Dose-dependent effect; Activity (HepG2 [3]): Non-Toxic; pIC50 [4]: 5.51; Activity (Liver [5]): Dose-dependent effect; Activity (HepG2 [6]): Non-Toxic; Activity [7]: 0.034 V; inhibition [8]: Active; pIC50 [9]: 4.72; Activity (Liver [10]): Dose-dependent effect; Activity (Liver [11]): Dose-dependent effect; Activity (Liver [12]): Dose-dependent effect; pIC50 [13]: 4.91; inhibition (HepG2 [14]): Active; inhibition (HepG2 [15]): Active; Activity [16]: 0.498 V; Drug uptake (Liver [17]): 2.4 µM; Activity (Liver [18]): Dose-dependent effect; Drug uptake (Liver [19]): 2 mM; Activity (Liver [20]): Dose-dependent effect; Activity (HepG2 [21]): 26.94 nmol; Activity (HepG2 [22]): Non-Toxic; Activity (Liver [23]): Dose-dependent effect; inhibition (Liver [24]): Active; Activity (Liver [25]): Dose-dependent effect; Ratio (Liver [26]): 2100; Activity (Liver [27]): Dose-dependent effect; Activity (Liver [28]): Dose-dependent effect

Source: ChEMBL document CHEMBL4038331 (J Med Chem, 2017)
